Test [1] is described as follows: Displacement of 5-(3-(4-(((5S,6S)-10-(3,5-dichlorophenylsulfonyl)-2-oxo-5-vinyl-3,10-diazabicyclo[4.3.1]decan-3-yl)methyl)-1H-1,2,3-triazol-1-yl)propylcarbamoyl)-2-(6-(dimethylamino)-3-(dimethyliminio)-3,10-dihydroanthracen-9-yl)benzoate from Chlamydia trachomatis Mip after 30 mins by fluorescence polarization assay. In short, it runs like this: (§1)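 Competitive fluorescence polarization against a TAMRA-labelled tracer in 20 mM NaCl, 20 mM HEPES pH 8.0, 0.002% Tween20. Ligand serially diluted 1:1 in DMSO, then diluted 50-fold into tracer-containing buffer and added to protein. Equilibrated 30 min at room temperature before polarization read. Competition curves fitted.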
For orientation: Polarisation of emitted light reports the rotation of a fluorescent probe.

Test [2] addresses Outer membrane protein MIP (Legionella pneumophila, UniProt Q70YI1). Briefly: Displacement of 5-(3-(4-(((5S,6S)-10-(3,5-dichlorophenylsulfonyl)-2-oxo-5-vinyl-3,10-diazabicyclo[4.3.1]decan-3-yl)methyl)-1H-1,2,3-triazol-1-yl)propylcarbamoyl)-2-(6-(dimethylamino)-3-(dimethyliminio)-3,10-dihydroanthracen-9-yl)benzoate from Legionella pneumophila Mip after 30 mins by fluorescence polarization assay. In short, it runs like this: as §1

A short description of test [3]: Displacement of 5-(3-(4-(((5S,6S)-10-(3,5-dichlorophenylsulfonyl)-2-oxo-5-vinyl-3,10-diazabicyclo[4.3.1]decan-3-yl)methyl)-1H-1,2,3-triazol-1-yl)propylcarbamoyl)-2-(6-(dimethylamino)-3-(dimethyliminio)-3,10-dihydroanthracen-9-yl)benzoate from Candida albicans FKBP12 after 30 mins by fluorescence polarization assay. In short, it runs like this: as §1
Test [4] concerns the target T1, Peptidyl-prolyl cis-trans isomerase Mip (Chlamydia pneumoniae, UniProt Q9Z7P3).
T1 sequence (Q9Z7P3 whole entry): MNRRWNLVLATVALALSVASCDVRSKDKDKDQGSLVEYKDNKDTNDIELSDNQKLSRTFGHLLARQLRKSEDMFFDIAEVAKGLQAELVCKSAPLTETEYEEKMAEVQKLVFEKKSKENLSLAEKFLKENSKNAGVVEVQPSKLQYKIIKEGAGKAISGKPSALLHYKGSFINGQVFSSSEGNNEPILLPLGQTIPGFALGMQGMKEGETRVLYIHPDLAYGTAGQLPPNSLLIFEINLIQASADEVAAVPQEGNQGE
As to the kind of experiment: Displacement of 5-(3-(4-(((5S,6S)-10-(3,5-dichlorophenylsulfonyl)-2-oxo-5-vinyl-3,10-diazabicyclo[4.3.1]decan-3-yl)methyl)-1H-1,2,3-triazol-1-yl)propylcarbamoyl)-2-(6-(dimethylamino)-3-(dimethyliminio)-3,10-dihydroanthracen-9-yl)benzoate from Chlamydia pneumoniae Mip after 30 mins by fluorescence polarization assay. The method in brief: as §1

Test [5] relates to Plasmodium falciparum. Briefly: Antiparasitic activity against multidrug-resistant Plasmodium falciparum Dd2 infected in human RBC assessed as decrease in parasitemia after 60 hrs by Hoechst 33342 staining-based flow cytometric method. The test is classed as functional. The settings on record: Dd2, 60 h. The method in brief: (§2)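 Sorbitol-synchronized early-stage parasites, adjusted to 1% parasitemia at 2% hematocrit. Serial dilutions of compound in DMSO (≤0.05% per well) applied in triplicate for 60 h. Cells stained with 16.2 μM Hoechst 33342 in PBS for 20 min at room temperature. Parasitemia read by flow cytometry; IC50 estimated from dose–response curves.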
Background: A flow cytometer gives signals particle by particle.

Test [6] has as its system Legionella pneumophila. Briefly: Antibacterial activity against Legionella pneumophila Corby infected in differentiated human THP1 cells assessed as bacterial growth inhibition after 24 hrs. The class given is functional. The method in brief:
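THP-1 monocytes at 5 × 10^5 cells/mL were differentiated with 100 nM PMA for 2 days. L. pneumophila Corby grown 3 days on BCYE agar was added at MOI 1. After 2 h, extracellular bacteria were washed off with PBS and compound was added in medium (control 1% DMSO). At 2 and 24 h, cells were lysed with 0.1% Triton X-100 and dilutions plated on BCYE. Colonies counted after 3–4 days at 37 °C. Three independent experiments in duplicate.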

Test [7] is described as follows: Displacement of 5-(3-(4-(((5S,6S)-10-(3,5-dichlorophenylsulfonyl)-2-oxo-5-vinyl-3,10-diazabicyclo[4.3.1]decan-3-yl)methyl)-1H-1,2,3-triazol-1-yl)propylcarbamoyl)-2-(6-(dimethylamino)-3-(dimethyliminio)-3,10-dihydroanthracen-9-yl)benzoate from […] FKBP35 after 30 mins by fluorescence polarization assay. Set-up: species or system Plasmodium falciparum. The method in brief: as §1

The subject of test [8] is Plasmodium falciparum. Briefly: Antiparasitic activity against Plasmodium falciparum 3D7 infected in human RBC assessed as decrease in parasitemia after 60 hrs by Hoechst 33342 staining-based flow cytometric method. The test is classed as functional. The method in brief:
as §2

For test [9], the target named is Peptidyl-prolyl cis-trans isomerase FKBP1A (Homo sapiens, UniProt P62942). As to the kind of experiment: Displacement of 5-(3-(4-(((5S,6S)-10-(3,5-dichlorophenylsulfonyl)-2-oxo-5-vinyl-3,10-diazabicyclo[4.3.1]decan-3-yl)methyl)-1H-1,2,3-triazol-1-yl)propylcarbamoyl)-2-(6-(dimethylamino)-3-(dimethyliminio)-3,10-dihydroanthracen-9-yl)benzoate from human FKBP12 after 30 mins by fluorescence polarization assay. In short, it runs like this: as §1

In test [10] the target is T2, Peptidyl-prolyl cis-trans isomerase FKBP2 (Homo sapiens, UniProt P26885).
T2 sequence (P26885 whole entry): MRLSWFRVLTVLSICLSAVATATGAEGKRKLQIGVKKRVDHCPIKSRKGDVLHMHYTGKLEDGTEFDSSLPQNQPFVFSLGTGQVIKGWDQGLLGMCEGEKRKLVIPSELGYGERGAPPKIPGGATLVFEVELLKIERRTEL
Briefly: Displacement of 5-(3-(4-(((5S,6S)-10-(3,5-dichlorophenylsulfonyl)-2-oxo-5-vinyl-3,10-diazabicyclo[4.3.1]decan-3-yl)methyl)-1H-1,2,3-triazol-1-yl)propylcarbamoyl)-2-(6-(dimethylamino)-3-(dimethyliminio)-3,10-dihydroanthracen-9-yl)benzoate from human FKBP13 after 30 mins by fluorescence polarization assay. In short, it runs like this:
as §1

In test [11] the target is T3, Peptidyl-prolyl cis-trans isomerase FKBP5 (Homo sapiens, UniProt Q13451).
T3 sequence (Q13451 whole entry): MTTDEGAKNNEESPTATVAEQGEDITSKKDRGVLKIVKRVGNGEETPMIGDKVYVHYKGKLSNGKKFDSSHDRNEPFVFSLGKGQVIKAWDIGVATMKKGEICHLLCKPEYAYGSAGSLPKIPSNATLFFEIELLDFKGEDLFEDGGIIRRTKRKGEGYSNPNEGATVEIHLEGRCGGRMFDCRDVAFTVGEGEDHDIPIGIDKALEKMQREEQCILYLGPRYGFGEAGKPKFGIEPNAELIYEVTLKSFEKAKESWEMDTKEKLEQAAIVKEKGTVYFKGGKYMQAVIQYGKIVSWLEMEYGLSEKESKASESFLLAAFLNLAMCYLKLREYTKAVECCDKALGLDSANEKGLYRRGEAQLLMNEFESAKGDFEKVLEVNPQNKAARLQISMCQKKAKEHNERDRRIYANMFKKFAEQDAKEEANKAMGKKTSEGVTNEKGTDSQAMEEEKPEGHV
As to the kind of experiment: Displacement of 5-(3-(4-(((5S,6S)-10-(3,5-dichlorophenylsulfonyl)-2-oxo-5-vinyl-3,10-diazabicyclo[4.3.1]decan-3-yl)methyl)-1H-1,2,3-triazol-1-yl)propylcarbamoyl)-2-(6-(dimethylamino)-3-(dimethyliminio)-3,10-dihydroanthracen-9-yl)benzoate from human FKBP51 after 30 mins by fluorescence polarization assay. In short, it runs like this:
as §1

Test [12] concerns the target Peptidyl-prolyl cis-trans isomerase FKBP1B (Homo sapiens, UniProt P68106). As to the kind of experiment: Displacement of 5-(3-(4-(((5S,6S)-10-(3,5-dichlorophenylsulfonyl)-2-oxo-5-vinyl-3,10-diazabicyclo[4.3.1]decan-3-yl)methyl)-1H-1,2,3-triazol-1-yl)propylcarbamoyl)-2-(6-(dimethylamino)-3-(dimethyliminio)-3,10-dihydroanthracen-9-yl)benzoate from human FKBP12.6 after 30 mins by fluorescence polarization assay. The method in brief: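 Competitive fluorescence polarization with the fluorescent tracer in 20 mM NaCl, 20 mM HEPES pH 8.0, 0.002% Tween20. Ligand is serially diluted 1:1 in DMSO, then 1:50 into tracer-containing buffer. This mix is added to protein at 1.11× final concentration (protein:mix 45:5). After 30 min at room temperature to reach equilibrium, polarization is read and competition curves are fitted.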

Test [13] has as its target T4, Peptidyl-prolyl cis-trans isomerase FKBP3 (Homo sapiens, UniProt Q00688).
T4 sequence (Q00688 whole entry): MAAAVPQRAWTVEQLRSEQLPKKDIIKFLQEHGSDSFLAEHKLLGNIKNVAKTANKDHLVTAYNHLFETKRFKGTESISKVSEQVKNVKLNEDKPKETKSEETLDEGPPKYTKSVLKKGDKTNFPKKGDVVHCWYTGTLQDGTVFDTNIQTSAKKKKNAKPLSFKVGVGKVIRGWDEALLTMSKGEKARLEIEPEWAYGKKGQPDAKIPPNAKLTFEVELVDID
Briefly: Displacement of 5-(3-(4-(((5S,6S)-10-(3,5-dichlorophenylsulfonyl)-2-oxo-5-vinyl-3,10-diazabicyclo[4.3.1]decan-3-yl)methyl)-1H-1,2,3-triazol-1-yl)propylcarbamoyl)-2-(6-(dimethylamino)-3-(dimethyliminio)-3,10-dihydroanthracen-9-yl)benzoate from human FKBP25 after 30 mins by fluorescence polarization assay. The method in brief:
as §1

The target in test [14] is T5, Peptidyl-prolyl cis-trans isomerase FKBP4 (Homo sapiens, UniProt Q02790).
T5 sequence (Q02790 whole entry): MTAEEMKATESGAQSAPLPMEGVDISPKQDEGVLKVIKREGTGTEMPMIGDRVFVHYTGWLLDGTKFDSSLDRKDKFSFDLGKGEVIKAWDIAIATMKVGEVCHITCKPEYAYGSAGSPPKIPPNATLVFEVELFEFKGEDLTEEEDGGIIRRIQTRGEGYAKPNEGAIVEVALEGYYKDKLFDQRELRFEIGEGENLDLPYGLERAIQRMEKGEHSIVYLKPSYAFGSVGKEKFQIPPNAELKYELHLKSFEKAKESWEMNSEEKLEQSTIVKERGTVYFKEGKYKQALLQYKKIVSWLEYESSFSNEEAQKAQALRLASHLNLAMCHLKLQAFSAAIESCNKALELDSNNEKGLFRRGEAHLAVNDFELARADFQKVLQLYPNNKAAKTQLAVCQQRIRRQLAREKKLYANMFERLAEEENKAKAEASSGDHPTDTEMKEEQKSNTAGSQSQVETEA
Briefly: Displacement of 5-(3-(4-(((5S,6S)-10-(3,5-dichlorophenylsulfonyl)-2-oxo-5-vinyl-3,10-diazabicyclo[4.3.1]decan-3-yl)methyl)-1H-1,2,3-triazol-1-yl)propylcarbamoyl)-2-(6-(dimethylamino)-3-(dimethyliminio)-3,10-dihydroanthracen-9-yl)benzoate from human FKBP52 after 30 mins by fluorescence polarization assay. The method in brief:
as §1

Sequence of Outer membrane protein MIP (Q70YI1 21-233 limits assumed): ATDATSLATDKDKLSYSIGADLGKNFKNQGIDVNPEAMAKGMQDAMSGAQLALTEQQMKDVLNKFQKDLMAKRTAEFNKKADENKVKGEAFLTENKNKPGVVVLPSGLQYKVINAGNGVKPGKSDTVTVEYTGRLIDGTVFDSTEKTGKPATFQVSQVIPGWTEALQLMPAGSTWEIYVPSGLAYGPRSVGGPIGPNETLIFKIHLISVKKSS
Sequence of Peptidyl-prolyl cis-trans isomerase FKBP1B (P68106 whole entry): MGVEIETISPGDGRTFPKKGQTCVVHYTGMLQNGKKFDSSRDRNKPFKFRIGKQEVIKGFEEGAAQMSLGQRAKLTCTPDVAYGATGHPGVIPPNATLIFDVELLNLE
Sequence of Peptidyl-prolyl cis-trans isomerase FKBP1A (P62942 whole entry): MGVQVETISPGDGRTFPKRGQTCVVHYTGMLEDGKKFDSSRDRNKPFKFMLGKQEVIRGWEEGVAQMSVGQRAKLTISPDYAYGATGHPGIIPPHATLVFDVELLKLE

For `CC[C@H]1CN(Cc2ccccn2)C(=O)[C@@H]2CCC[C@H]1N2S(=O)(=O)c1cc(Cl)cc(Cl)c1`, the Ki stood at 1810 nM in test [1]; 598 nM in [2]; 40.1 nM in test [3]; 399 nM in [4]; 98.1 nM in test [7]. Moreover, the IC50 was found to be 3.1 µM in test [5] and 2300 nM in [8] (3D7, 60 h). For the same compound, in [6], the “growth inhibition (GI)” value is “Dose-dependent effect”. For the same compound, the Activity entry in [8] was “Dose-dependent effect”.
On to `COC[C@H]1CN(Cc2ccccn2)C(=O)[C@@H]2CCC[C@H]1N2S(=O)(=O)c1cc(Cl)cc(Cl)c1`, for which the Ki in test [9] was 0.45 nM; in [10], 60.5 nM; in [11] it was 24.5 nM; in test [12], 1.23 nM; in [13], 1130 nM; in test [14], 18.9 nM.

As a reminder, the Ki is a dissociation constant, usually derived from enzyme kinetics or from competition with a known ligand. A high value points to weaker binding. In general, IC50 refers to the concentration at which inhibition is half-maximal.
